# Assay results: PubChem BioAssay
# Values without a mark were called inactive. Results filed as inconclusive are left out. Calls of active or inactive are those of the source.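 How the source made its calls, unless noted: active means viability at or below 27.92% in each of two runs, the all-compound median minus 4 SD; inconclusive means no clear call, values can overlap the other calls; inactive means the rest.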
# Tests used:
# [1] = S. cerevisiae growth inhibition in permissive medium (OD615), pilot counter-assay for S. cerevisiae lifespan shortening project, permissive growth control (AID 705;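 active means growth inhibition above 25% in both replicates, a cutoff set 3 SD above the mean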); settings: OD615, 24 h, at 10 µM, hits give high values
# Outline: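 assay system = Saccharomyces cerevisiae strain carrying genetically modified DeaD replicative-lifespan system | technique = absorbance (optical density) at 615 nm | buffer or medium = permissive raffinose/galactose medium | timing = cells pre-grown 4 h, then 24 h compound exposure, 30 °C humidified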
# [2] = S. cerevisiae growth inhibition in restrictive medium, OD615, pilot screen, restrictive growth control, yeast lifespan reduction project (AID 706;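 active means growth inhibition above a set limit, 3 SD over mean compound inhibition, in both replicates, cut at about 43% in these data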;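 further: modified DeaD lifespan yeast strain shifted to restrictive glucose medium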); settings: OD615, 48 h, at 10 µM, hits give high values
# Outline: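 System: modified S. cerevisiae. Buffer or medium: CSMM-D glucose medium. Incubation: 4 h pre-growth plus 48 h compound exposure, 30 °C. Detection: absorbance (optical density) measured at 615 nm.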
# [3] = doxorubicin toxicity protection in MRP-1 cells – H69AR cells, CellTiter-Glo, duplicate, MRP-1 activator project, pilot screen (AID 807;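 active means viability increase at or above a cutoff of the median across tested compounds plus 3 SD, cut at about 8.5% in these data, passing the limit was not always enough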;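 further: compound pretreatment 18-22 h then 72 h combined with doxorubicin; 0% = doxorubicin alone and 100% = vehicle without doxorubicin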); settings: H69AR viability with doxorubicin, CellTiter-Glo luminescence; at 10 µM; hits give high values
# [4] = viability of HCT116 without oncogenic beta-catenin – human colon tumor cells, pilot screen (AID 823;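 active means cell viability at or below a set limit in both duplicate runs, the limit being the all-compound median minus 4 SD, cut at about 23% in these data, passing the limit was not always enough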;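 further: 0% = wells killed by 20 µM Hyamine and 100% = untreated DMSO cell wells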); settings: HCT116 beta-catenin knockout viability, CellTiter-Glo, 60 h; at 10 µM; hits give low values
# [5] = viability of PTEN-null HCT116 cells – cell-based, HCT116 clonal line, CellTiter-Glo, pilot screen (AID 824); settings: HCT116 PTEN-deleted viability, 60 h, at 10 µM, hits give low values;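 further: 0% = 20 µM Hyamine control and 100% = vehicle cell control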
# [6] = RAM pathway blockade in budding yeast – dse1pr::URA3 reporter, 5-FOA selection, pilot screen (AID 869;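 active means inhibition over a set limit, the all-compound mean plus 3 SD, in both replicate runs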;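 further: 0% = DMSO wells with no growth and 100% = 10 µM 1-NA-PP1 with full growth; RAM network block rescues cells from 5-FOA so hits raise OD615 growth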); settings: S. cerevisiae dse1pr::URA3 5-FOA growth, OD615, 2 d; at 10 µM; hits give high values; strain carries analog-sensitive mutant Cbk1 kinase
# [7] = RAM signaling pathway blockade in yeast – S. cerevisiae, Pdr1DBD-CYC8 efflux-inhibited sensitized strain, primary screen (AID 1298;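 active means RAM network inhibition above 8.4% in each of two replicates, 3 SD over the compound average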;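 further: 0% = DMSO untreated cells without growth and 100% = 10 µM 1-NA-PP1 full growth; higher means more yeast growth rescued from 5-FOA killing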); settings: S. cerevisiae cbk1-as DSE1-URA3 strain, 5-FOA growth OD615, 2 d; at 50 µM; hits give high values
Structure (SMILES),growth inhibition [1],growth inhibition [2],viability increase [3],viability [4],viability [5],inhibition [6],RAM network inhibition [7]
COc1ccccc1-c1c(C)nn2c(N3CCCCCC3)cc(C)nc12,-5.18%,-3.49%,-7.77%,6.78% (active),7.98% (active),1.42%,-0.76%
N#CCC(=O)Nc1sc2c(c1C(N)=O)CCCC2,-12.7%,-7.35%,-1.93%,97.5%,99.9%,3.18%,0.67%
COc1ccc(Cc2nnc(Nc3ccc(C)cc3C)[nH]c2=O)cc1,-10.4%,-12.6%,-1.16%,91.2%,94.2%,1.08%,7.16%
Cc1cc2c(cc(C(=O)N3CCC(C(=O)NC4CCCC4)CC3)n2Cc2c(F)cccc2Cl)o1,-3.7%,-5.26%,-1.51%,62%,54.8%,0.72%,3.45%
COc1ccc(OC)c(NC(=O)c2nnn(CCc3ccccc3)c2N)c1,-5.97%,-3.14%,-4.62%,88%,89.7%,1.85%,13.1%
CCOC(=O)c1cccc(NC(=O)Cn2cc3c(n2)CCC(C)C3)c1 (configuration not stated),4.72%,17.6%,-0.48%,101%,92.3%,1.12%,0.81%
CCN(CC)CCCNC(=O)C1c2ccccc2C(=O)N(C)C1c1ccc(OC)cc1 (configuration not stated),-23%,-20.7%,0.37%,96.5%,97.3%,3.1%,2.54%
CCOC(=O)c1oc2cc(O)c(CC)cc2c(=O)c1-c1ccc2c(c1)OCCO2,-22.8%,-16.3%,-2.23%,101%,91.7%,3%,5.4%
CCOC(=O)Cn1c(=NC(=O)CSC(C)=O)sc2ccccc21,0%,8.74%,-4.54%,105%,106%,0.465%,4.02%
COc1ccc2cc(CCNC(=O)C3CCCC3)c(=O)[nH]c2c1,-6.89%,-9.8%,-0.27%,109%,98.5%,1.08%,0.21%
Cn1c(=O)oc2cc(S(=O)(=O)NC(Cc3ccccc3)C(=O)N3CCCCC3)ccc21 (configuration not stated),-6.13%,-11.9%,-2.55%,109%,98.6%,2.8%,2.02%
Cc1[nH]n(-c2ccccc2)c(=O)c1S(=O)(=O)c1ccccc1,-0.29%,-3.15%,0.62%,102%,98.7%,0.08%,2.99%
O=C1CC(c2ccc(S(=O)(=O)NC3CC3)cc2)CN1 (configuration not stated),-9.26%,-7.47%,-2.08%,110%,103%,0.075%,-0.6%
COc1ccc(-c2nc(-c3ccc(Br)o3)no2)cc1OC,-7.45%,-17.9%,-0.69%,86.3%,78.6%,0.88%,2.25%
CCc1nnc(NC(=O)CN2CCOCC2)s1,-2.81%,-19.4%,-1.62%,95.8%,101%,1.18%,6.14%
[O-]/[N+](=C\c1ccncc1)c1ccc(Br)cc1,-15%,-19.9%,-4.14%,83.7%,87.9%,2.81%,6.02%
COC(=O)c1nc2n(n1)C(c1cccc(Cl)c1)C1=C(CCCC1=O)N2 (configuration not stated),-4.09%,7.08%,-2.99%,98.1%,95.3%,0.155%,1.89%
COc1ccc(OCC(=O)Nc2cccc(C(C)=O)c2)cc1,0.595%,15.9%,-0.88%,93.9%,94.6%,0.74%,2.7%

Structure (SMILES),growth inhibition [1],growth inhibition [2],viability increase [3],viability [4],viability [5],inhibition [6],RAM network inhibition [7]
COc1cccc(CN2CCNC(=O)C2CC(=O)O)c1OC (configuration not stated),-18.3%,-12.7%,-2.76%,101%,97%,1.81%,2.85%
N#Cc1nc(-c2ccccc2F)oc1NC1CCCCC1,-18.3%,-17.6%,-2.53%,87.7%,87.6%,0.64%,6%
CN=C(NC)SC1CC(=O)N(c2ccccc2)C1=O (configuration not stated),-8.98%,-4.91%,1.47%,109%,101%,0.305%,1.02%
COCCn1c(C)cc(C(=O)CSc2nnc3ccccn23)c1C,8.47%,3.52%,-1.95%,98.8%,91.7%,0.76%,2.51%
CCC1Oc2ccc(C)cc2N(CC(=O)NCCc2ccc(OC)c(OC)c2)C1=O (configuration not stated),-6.91%,3.82%,-0.77%,95.2%,92.4%,1.23%,-0.46%
COc1ccc(OC)c2[nH]c(=O)c(CCNC(=O)C(C)(C)C)cc12,-5.16%,-4.56%,1.19%,105%,102%,0.23%,0.89%
CCC(=O)Nc1nc2c(OC)ccc(OC)c2s1,-2.06%,0.075%,-2.87%,97.5%,94.5%,1.07%,2.34%
COc1cc(NS(=O)(=O)c2ccc(NC(=O)C34CC5CC(CC(C5)C3)C4)cc2)ncn1,-0.475%,-24.6%,-1.47%,98.1%,91.9%,2.73%,8.43%
CCOC(=O)N1CCN(C(=O)CSc2nc3c(cnn3-c3ccc(C)cc3)c(=O)[nH]2)CC1,-0.175%,4.84%,-4.44%,95.7%,94.1%,-0.44%,3.12%
Cc1ccc(Cn2c(Sc3nnc(C)s3)nc3c2c(=O)[nH]c(=O)n3C)cc1,-1.77%,-4.4%,-2.58%,85.8%,78.6%,2.5%,1.84%
CC1=C(C(=O)Nc2ccccc2)C(c2ccco2)C(C#N)=C(SCc2ccccc2)N1 (configuration not stated),9%,14.5%,-7.63%,11.8% (active),9.06% (active),3.18%,3.38%
COc1ccc2[nH]c(C)c(CCN3C(=O)C4C5C=CC(C5)C4C3=O)c2c1 (configuration not stated),-3.19%,5.9%,-2.43%,106%,94.9%,0.285%,4.02%
CC1(C)C(C#N)=C(N)OC2=C1C(=O)CCC2,-8.74%,-5.87%,-0.89%,96.3%,97.4%,2.41%,1.3%
Cc1[nH]c2ccccc2c1CCC(N)=O,-0.405%,3.01%,-1.34%,101%,96.2%,1.92%,3.67%
CC(=O)Nc1nnc(SCC(=O)NC(C)(C)C)s1,-6.89%,1.67%,-0.33%,94.8%,98.8%,1.88%,0.36%
Cn1c(C(=O)N2CCC(C(N)=O)CC2)cc2c(=O)n(C)c3ccccc3c21,-2.25%,1.93%,-0.97%,110%,99.3%,0.085%,2.21%
CCOC(=O)c1nc2nc(C)cc(=O)n2[nH]1,-14.5%,-7.54%,0.46%,105%,97.7%,0.96%,4.54%
O=C1CCc2cc(S(=O)(=O)NC(C(=O)NCc3cccnc3)c3ccccc3)ccc2N1 (configuration not stated),-5.88%,4.59%,-2.98%,100%,98.3%,-0.185%,3.79%
